Data taken from ChEMBL document CHEMBL1157126, “Synthesis and biological activity of N(4)-phenylsubstituted-6-(2,4-dichloro phenylmethyl)-7H-pyrrolo[2,3-d]pyrimidine-2,4-diamines as vascular endothelial growth factor receptor-2 inhibitors and antiangiogenic and antitumor agents” (Bioorg Med Chem, 2010).
Activity calls are given as the source filed them. The rule behind the calls is not given here.

Key:
A-431 = assay: Antiproliferative activity against human A431 cells after 48 hrs by quant dye staining-based UV spectroscopy; assay type: functional, cell-based; settings: A-431, 48 h
[1] = biological target: T1, Vascular endothelial growth factor receptor 2 (Homo sapiens, UniProt P35968); assay: Inhibition of VEGFR2 phosphorylation in human U251 cells after 10 mins by FLISA; assay type: cell-based, U-251
T1 sequence (P35968 whole entry): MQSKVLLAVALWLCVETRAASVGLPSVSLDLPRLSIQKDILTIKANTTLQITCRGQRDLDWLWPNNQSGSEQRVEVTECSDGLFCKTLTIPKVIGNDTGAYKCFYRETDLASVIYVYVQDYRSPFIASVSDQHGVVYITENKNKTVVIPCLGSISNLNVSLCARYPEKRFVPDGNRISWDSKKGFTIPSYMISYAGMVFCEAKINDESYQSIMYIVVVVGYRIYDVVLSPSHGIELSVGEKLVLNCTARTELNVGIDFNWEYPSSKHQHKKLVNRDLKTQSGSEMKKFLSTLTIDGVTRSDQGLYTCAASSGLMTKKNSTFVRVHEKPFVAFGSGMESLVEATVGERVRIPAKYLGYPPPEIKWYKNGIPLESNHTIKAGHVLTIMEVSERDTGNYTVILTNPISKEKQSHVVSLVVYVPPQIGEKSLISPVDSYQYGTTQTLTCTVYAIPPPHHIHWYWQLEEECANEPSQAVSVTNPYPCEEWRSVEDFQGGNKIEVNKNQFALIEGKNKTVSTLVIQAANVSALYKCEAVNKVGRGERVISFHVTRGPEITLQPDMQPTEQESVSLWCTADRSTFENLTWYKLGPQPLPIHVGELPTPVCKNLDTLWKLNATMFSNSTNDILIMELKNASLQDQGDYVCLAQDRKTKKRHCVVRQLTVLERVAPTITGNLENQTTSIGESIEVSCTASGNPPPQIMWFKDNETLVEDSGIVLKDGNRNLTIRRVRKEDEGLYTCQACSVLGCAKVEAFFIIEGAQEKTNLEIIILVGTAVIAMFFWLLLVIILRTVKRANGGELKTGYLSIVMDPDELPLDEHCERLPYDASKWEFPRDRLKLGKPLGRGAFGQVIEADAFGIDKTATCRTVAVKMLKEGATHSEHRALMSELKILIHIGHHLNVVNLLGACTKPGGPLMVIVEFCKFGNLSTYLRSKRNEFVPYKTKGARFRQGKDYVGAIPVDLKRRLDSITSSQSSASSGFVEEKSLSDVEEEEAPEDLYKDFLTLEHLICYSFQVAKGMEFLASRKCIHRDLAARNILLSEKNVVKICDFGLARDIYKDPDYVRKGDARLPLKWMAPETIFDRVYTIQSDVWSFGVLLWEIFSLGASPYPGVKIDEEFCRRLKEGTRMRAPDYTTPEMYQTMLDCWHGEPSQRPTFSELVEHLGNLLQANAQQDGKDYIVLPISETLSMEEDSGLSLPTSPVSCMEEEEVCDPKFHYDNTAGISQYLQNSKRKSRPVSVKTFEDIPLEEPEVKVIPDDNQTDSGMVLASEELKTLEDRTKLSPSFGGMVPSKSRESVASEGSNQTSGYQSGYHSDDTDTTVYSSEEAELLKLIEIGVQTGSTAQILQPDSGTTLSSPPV

[2] = biological target: Vascular endothelial growth factor receptor 1 (Homo sapiens, UniProt P17948); assay: Inhibition of VEGFR1 phosphorylation in human A498 cells after 10 mins by FLISA; assay type: cell-based
Vascular endothelial growth factor receptor 1, sequence (P17948 whole entry): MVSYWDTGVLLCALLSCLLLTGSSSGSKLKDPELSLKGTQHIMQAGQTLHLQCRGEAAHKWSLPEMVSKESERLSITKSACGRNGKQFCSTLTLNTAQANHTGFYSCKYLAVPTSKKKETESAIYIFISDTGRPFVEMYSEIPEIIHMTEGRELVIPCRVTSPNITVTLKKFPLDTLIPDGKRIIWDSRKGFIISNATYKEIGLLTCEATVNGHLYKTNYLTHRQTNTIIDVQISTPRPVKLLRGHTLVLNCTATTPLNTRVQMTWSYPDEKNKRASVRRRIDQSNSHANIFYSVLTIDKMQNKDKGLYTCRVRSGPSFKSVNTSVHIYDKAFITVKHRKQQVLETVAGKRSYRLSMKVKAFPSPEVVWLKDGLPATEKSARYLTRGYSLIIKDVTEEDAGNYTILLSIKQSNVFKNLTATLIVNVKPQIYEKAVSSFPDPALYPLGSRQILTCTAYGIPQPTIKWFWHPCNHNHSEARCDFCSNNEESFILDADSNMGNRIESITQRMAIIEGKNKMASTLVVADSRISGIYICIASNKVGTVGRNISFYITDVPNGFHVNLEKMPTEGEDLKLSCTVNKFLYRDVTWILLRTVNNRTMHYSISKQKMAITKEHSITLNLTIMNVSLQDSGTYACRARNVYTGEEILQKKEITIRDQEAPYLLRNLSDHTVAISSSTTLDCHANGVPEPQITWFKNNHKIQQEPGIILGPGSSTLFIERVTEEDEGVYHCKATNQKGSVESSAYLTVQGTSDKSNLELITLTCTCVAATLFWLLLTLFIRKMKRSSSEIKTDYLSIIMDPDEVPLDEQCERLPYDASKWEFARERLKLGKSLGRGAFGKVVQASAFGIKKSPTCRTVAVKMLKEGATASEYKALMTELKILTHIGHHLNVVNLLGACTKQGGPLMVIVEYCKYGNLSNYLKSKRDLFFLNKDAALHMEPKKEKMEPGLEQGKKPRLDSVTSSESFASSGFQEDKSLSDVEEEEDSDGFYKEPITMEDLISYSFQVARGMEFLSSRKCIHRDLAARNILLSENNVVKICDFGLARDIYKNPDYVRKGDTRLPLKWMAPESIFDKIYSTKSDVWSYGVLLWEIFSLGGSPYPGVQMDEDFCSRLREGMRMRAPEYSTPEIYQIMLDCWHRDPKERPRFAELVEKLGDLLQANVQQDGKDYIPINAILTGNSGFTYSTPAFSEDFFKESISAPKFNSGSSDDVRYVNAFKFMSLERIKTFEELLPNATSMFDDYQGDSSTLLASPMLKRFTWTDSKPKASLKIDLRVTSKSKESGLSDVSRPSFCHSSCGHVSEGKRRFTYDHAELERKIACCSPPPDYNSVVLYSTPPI

[3] = biological target: Epidermal growth factor receptor (Homo sapiens, UniProt P00533); assay: Inhibition of EGFR phosphorylation in human A431 cells after 10 mins by FLISA; assay type: cell-based, A-431
Epidermal growth factor receptor, sequence (P00533 whole entry): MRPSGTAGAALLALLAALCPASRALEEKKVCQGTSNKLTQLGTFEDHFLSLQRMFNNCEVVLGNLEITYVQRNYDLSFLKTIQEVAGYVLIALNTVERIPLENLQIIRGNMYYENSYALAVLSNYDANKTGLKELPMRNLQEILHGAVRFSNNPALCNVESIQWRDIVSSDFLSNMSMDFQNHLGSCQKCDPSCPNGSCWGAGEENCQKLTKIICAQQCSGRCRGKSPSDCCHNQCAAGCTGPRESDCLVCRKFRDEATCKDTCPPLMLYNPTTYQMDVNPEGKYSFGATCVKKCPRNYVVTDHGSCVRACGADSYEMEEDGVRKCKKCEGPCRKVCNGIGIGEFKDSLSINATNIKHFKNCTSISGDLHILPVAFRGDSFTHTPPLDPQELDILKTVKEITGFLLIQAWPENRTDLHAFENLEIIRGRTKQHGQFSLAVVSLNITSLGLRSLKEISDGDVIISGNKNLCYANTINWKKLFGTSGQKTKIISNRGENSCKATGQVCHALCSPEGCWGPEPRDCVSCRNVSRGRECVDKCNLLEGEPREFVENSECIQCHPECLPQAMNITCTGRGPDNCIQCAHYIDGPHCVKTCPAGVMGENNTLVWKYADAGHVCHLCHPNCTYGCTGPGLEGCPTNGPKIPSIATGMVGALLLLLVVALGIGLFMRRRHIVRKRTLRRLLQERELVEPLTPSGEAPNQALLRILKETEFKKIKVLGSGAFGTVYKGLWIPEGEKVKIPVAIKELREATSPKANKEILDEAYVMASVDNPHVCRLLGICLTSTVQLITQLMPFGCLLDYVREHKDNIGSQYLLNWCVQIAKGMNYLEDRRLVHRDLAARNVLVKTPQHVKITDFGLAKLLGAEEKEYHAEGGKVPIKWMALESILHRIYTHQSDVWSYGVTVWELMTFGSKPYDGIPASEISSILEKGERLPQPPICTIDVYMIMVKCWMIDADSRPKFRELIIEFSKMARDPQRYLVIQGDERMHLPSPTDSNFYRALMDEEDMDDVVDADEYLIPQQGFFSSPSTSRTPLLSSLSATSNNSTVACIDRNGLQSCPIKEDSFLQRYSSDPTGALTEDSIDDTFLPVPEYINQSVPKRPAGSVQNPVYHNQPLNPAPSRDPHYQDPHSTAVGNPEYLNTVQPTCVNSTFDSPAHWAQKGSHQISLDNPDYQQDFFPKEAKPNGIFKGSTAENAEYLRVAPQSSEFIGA

[4] = biological target: T2, Platelet-derived growth factor receptor beta (Homo sapiens, UniProt P09619); assay: Inhibition of PDGFRbeta phosphorylation in human SF539 cells after 10 mins by FLISA
T2 sequence (P09619 whole entry): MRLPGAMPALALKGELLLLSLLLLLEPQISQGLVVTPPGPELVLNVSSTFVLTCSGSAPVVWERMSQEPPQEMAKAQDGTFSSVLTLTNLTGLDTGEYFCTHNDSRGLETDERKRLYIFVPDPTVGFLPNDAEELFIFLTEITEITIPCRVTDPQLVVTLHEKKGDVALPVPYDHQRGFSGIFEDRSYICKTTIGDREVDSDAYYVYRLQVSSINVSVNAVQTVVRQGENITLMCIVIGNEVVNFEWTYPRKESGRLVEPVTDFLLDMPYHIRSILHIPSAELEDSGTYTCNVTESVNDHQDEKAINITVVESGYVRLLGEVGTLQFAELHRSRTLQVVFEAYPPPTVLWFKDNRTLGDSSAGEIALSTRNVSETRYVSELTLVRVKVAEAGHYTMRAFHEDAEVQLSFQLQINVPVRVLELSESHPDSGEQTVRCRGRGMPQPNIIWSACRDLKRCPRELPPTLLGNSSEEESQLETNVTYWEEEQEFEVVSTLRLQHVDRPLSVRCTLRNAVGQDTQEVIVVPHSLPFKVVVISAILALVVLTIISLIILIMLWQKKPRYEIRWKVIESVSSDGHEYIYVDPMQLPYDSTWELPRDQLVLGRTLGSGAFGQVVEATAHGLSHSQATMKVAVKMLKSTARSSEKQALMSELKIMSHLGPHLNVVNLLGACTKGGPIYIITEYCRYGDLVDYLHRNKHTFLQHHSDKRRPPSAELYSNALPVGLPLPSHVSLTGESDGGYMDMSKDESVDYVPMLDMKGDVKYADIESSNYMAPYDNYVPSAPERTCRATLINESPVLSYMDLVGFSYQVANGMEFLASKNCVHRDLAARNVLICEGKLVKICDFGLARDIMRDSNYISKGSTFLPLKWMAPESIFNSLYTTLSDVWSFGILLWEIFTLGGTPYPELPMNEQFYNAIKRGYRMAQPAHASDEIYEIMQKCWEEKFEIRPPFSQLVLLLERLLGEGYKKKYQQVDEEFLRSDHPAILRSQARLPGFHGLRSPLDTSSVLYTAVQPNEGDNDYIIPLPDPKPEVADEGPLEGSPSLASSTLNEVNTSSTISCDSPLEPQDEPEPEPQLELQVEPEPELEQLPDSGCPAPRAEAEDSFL

[5] = biological target: T1, Vascular endothelial growth factor receptor 2; assay: Ratio of semaxanib IC50 to compound IC50 for VEGFR2 phosphorylation in human U251 cells; assay type: cell-based; settings: U-251
B16-F10 [6] = assay: Antitumor activity against mouse B16F10 cells xenografted in NCr nu/nu mouse assessed as inhibition of lung metastasis at 35 mg/kg, ip administered after 9 days of tumor implantation for weekly 3 times measured on day 28 post-implantation by hematoxylin-eosin staining; assay type: functional, organism-based; parameters: dose 35 mg/kg
Outline: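 Male athymic NCr nu/nu mice (8 weeks) received 50,000 B16-F10 cells SQ behind the ear, 5–6/group, two experiments. Drug given IP in sterile water (from 30 mM DMSO stocks) Mon/Wed/Fri starting day 9; shams received water. On day 28 lungs excised, formalin-fixed, paraffin-embedded. Metastases per lung lobe counted on three H&E sections. Mean ± SEM, one-way ANOVA with Neuman-Keuls.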

B16-F10 [7] = assay: Antitumor activity against mouse B16F10 cells xenografted in NCr nu/nu mouse assessed as antiangiogenic activity-related decrease in tumor vascularity at 35 mg/kg, ip administered after 9 days of tumor implantation for weekly 3 times measured on day 28 post-implantation; assay type: functional, organism-based; parameters: dose 35 mg/kg
Outline: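 50,000 B16-F10 melanoma cells injected SQ behind the ear of 8-week-old male athymic NCr nu/nu mice, 5–6 animals/group, two experiments. IP dosing in sterile water (from 30 mM DMSO stocks) Mon/Wed/Fri from day 9; shams got water. Tumors excised day 28, formalin-fixed, paraffin-embedded, H&E stained. Vessels counted per unit area in 5 fields at 100× and averaged. Mean ± SEM, one-way ANOVA, Neuman-Keuls.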

B16-F10 [8] = assay: Antitumor activity against mouse B16F10 cells xenografted in NCr nu/nu mouse assessed as inhibition of tumor growth at 35 mg/kg, ip administered after 9 days of tumor implantation for weekly 3 times measured on day 28 post-implantation; assay type: functional, organism-based; parameters: dose 35 mg/kg
Outline: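 B16-F10 cells (50,000) implanted SQ behind the ear of 8-week-old male athymic NCr nu/nu mice, 5–6/group, two experiments. IP dosing in sterile water (from 30 mM DMSO stocks) Mon/Wed/Fri from day 9; water-only shams. Length, width and depth measured by calipers three times weekly; volume = L×W×D. Growth rate is the linear-regression slope from day 9 to day 28. Mean ± SEM, one-way ANOVA.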

B16-F10 [9] = settings: Mus musculus, 10 mg/kg
B16-F10 [10] = settings: Mus musculus, 10 mg/kg; remark: listed apart in the source
[11] = biological target: T2, Platelet-derived growth factor receptor beta; assay: Inhibition of PDGF-stimulated PDGFRbeta phosphorylation expressed in human SF-539 cells by chemiluminescence assay
B16-F10 [12] = settings: Mus musculus, 10 mg/kg; remark: listed apart in the source

Compound	IC50 (A-431) [µM]	IC50 [1] [µM]	IC50 [2] [µM]	IC50 [3] [µM]	IC50 [4] [µM]	Ratio IC50 [5]	inhibition (B16-F10 [6])	inhibition (B16-F10 [7])	inhibition (B16-F10 [8])	inhibition (B16-F10 [9])	inhibition (B16-F10 [10])	IC50 [11] [µM]	inhibition (B16-F10 [12])
Clc1ccc(Cc2cc3c(Nc4cccc(Br)c4)ncnc3[nH]2)c(Cl)c1	4.5	> 300	151	> 300	220								
C#Cc1cccc(Nc2nc(N)nc3[nH]c(Cc4ccc(Cl)cc4Cl)cc23)c1	9.5	85.6	> 300	55.2	> 300								
CC(C)c1ccc(Nc2nc(N)nc3[nH]c(Cc4ccc(Cl)cc4Cl)cc23)cc1	26.2	1.4	157	45.6	175	8							
FC(F)(F)c1cccc(Nc2ncnc3[nH]c(Cc4ccc(Cl)cc4Cl)cc23)c1	> 300	> 300	> 300	33.1	110								
Nc1nc(Nc2cccc(F)c2)c2cc(Cc3ccc(Cl)cc3Cl)[nH]c2n1	45.2	0.3	163	162	183	40							
Cc1ccccc1Cc1cc2c(Nc3cccc(Br)c3)ncnc2[nH]1	9.5	27.2	> 300	> 300	182								
Nc1nc(Nc2ccc(Cl)cc2F)c2cc(Cc3ccc(Cl)cc3Cl)[nH]c2n1	4.9	45.7	70.9	2.5	24.6	0.26							
Nc1nc(Nc2cccc(C(F)(F)F)c2)c2cc(Cc3ccc(Cl)cc3Cl)[nH]c2n1	195	> 300	156	27.2	> 300								
Nc1nc(Nc2ccc(C(F)(F)F)c(F)c2)c2cc(Cc3ccc(Cl)cc3Cl)[nH]c2n1	13.8	113	> 300	91.7	> 300								
Nc1nc(Nc2ccc(Br)cc2Cl)c2cc(Cc3ccc(Cl)cc3Cl)[nH]c2n1	16.2	0.1	> 300	> 300	> 300	100	Active	Active	Active				
C#Cc1cccc(Nc2ncnc3[nH]c(Cc4ccc(Cl)cc4Cl)cc23)c1	> 300	> 300	> 300	> 300	142								
COc1ccc(OC)c(Cc2cc3c(Nc4cccc(Br)c4)ncnc3[nH]2)c1	191	> 300	> 300	> 300	171								
CC(C)c1ccccc1Nc1nc(N)nc2[nH]c(Cc3ccc(Cl)cc3Cl)cc12	160	> 300	163	96.4	43								
Cc1[nH]c(/C=C2\C(=O)Nc3ccccc32)c(C)c1CCC(=O)O [ORANTINIB]										Active	Active	0.1	Active
Cc1ccccc1Cc1cc2c(Nc3cccc(Br)c3)nc(N)nc2[nH]1					> 50		Active	Active	Active				
